From ChEMBL document CHEMBL4699473, “Discovery of Bispecific Antagonists of Retinol Binding Protein 4 That Stabilize Transthyretin Tetramers: Scaffolding Hopping, Optimization, and Preclinical Pharmacological Evaluation as a Potential Therapy for Two Common Age-Related Comorbidities” (J Med Chem, 2020)
Converted amounts (≈) assume the structure as drawn. Blank lines part the entries; values can stand above or below the compound they belong to. The source made the active and inactive calls. The rule behind the calls is not given here.

Legend:
[1] = biological target: T1, Retinol-binding protein 4 (Homo sapiens, UniProt P02753); assay: Displacement of [3H]-all-trans-retinol from biotinylated human urine derived RBP4 measured after 16 hrs by scintillation proximity assay
[2] = biological target: T2, Transthyretin (Homo sapiens, UniProt P02766); assay: Stabilization of human His-tagged TTR (Gly21 to Glu147) expressed in HEK293 cells assessed as reduction in acid-induced protein aggregation by measuring increase in TTR monomer level at 50 uM incubated for 72 hrs at pH 4 by Western blot; assay type: cell-based
Outline: (§1)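 Human TTR (2 μL of 167 μM) incubated in 50 mM sodium acetate pH 4.0, 100 mM KCl, with or without 50 μM compound (DMSO vehicle), 72 h at 37 °C. Neutralized with 500 mM sodium phosphate pH 8.0 plus CHAPS, cross-linked, then run on SDS-PAGE and anti-TTR Western blot. Pixel volumes of high-molecular-weight and monomer bands quantified. At least three independent experiments; one-way ANOVA with Holm–Sidak test.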

[3] = biological target: T2, Transthyretin; assay: Stabilization of human His-tagged TTR (Gly21 to Glu147) expressed in HEK293 cells assessed as reduction in acid-induced protein aggregation by measuring reduction in high molecular aggregates at 50 uM incubated for 72 hrs at pH 4 by Western blot analysis relative to control; assay type: cell-based; outline: as §1
[4] = biological target: T2, Transthyretin; assay: Displacement of FITC-diclofenac from human plasma derived TTR measured after overnight incubation by fluorescence polarization assay; assay type: cell-free
Outline: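 Incubated overnight at 4 °C, then fluorescence polarization read. Nonspecific binding defined with 500 μM unlabeled diclofenac.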

[5] = Kinetic solubility of the compound in pH 7.4 PBS buffer by UV/VIS-HPLC method; assay type: physicochemical; details: read-out: Kinetic_solubility
Outline: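 Kinetic solubility measured in buffer at pH 7.4.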

[6] = Stability in Sprague-Dawley rat liver microsomes assessed as parent compound remaining measured after 30 mins; assay type: ADME, Microsome; details: 0.5 h
Outline: (§2)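 Parent compound remaining after 30 min incubation with human, rat, mouse or cynomolgus monkey liver microsomes, expressed as %.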

[7] = Stability in CD-1 mouse liver microsomes assessed as parent compound remaining measured after 30 mins; assay type: ADME, Microsome; details: 0.5 h; outline: as §2
[8] = Stability in cynomolgus monkey liver microsomes assessed as parent compound remaining measured after 30 mins; assay type: ADME, Macaca fascicularis, Microsome; details: 0.5 h; outline: as §2
[9] = Stability in human liver microsomes assessed as parent compound remaining measured after 30 mins; assay type: ADME, Microsome; details: 0.5 h; outline: as §2
[10] = biological target: CYP2C9 (Homo sapiens, UniProt P11712); assay: Inhibition of recombinant human CYP2C9 expressed in insect cell microsomes at 10 uM using 7-methoxy-4-trifluoromethylcoumarin as substrate measured after 15 to 45 mins in presence of NADPH by fluorescence assay relative to control; assay type: ADME, Microsome; details: probe 7-methoxy-4-trifluoromethylcoumarin, time 15-45 min
[11] = biological target: CYP2C19 (Homo sapiens, UniProt P33261); assay: Inhibition of recombinant human CYP2C19 expressed in insect cell microsomes at 10 uM using fluorescence probe as substrate measured after 15 to 45 mins in presence of NADPH by fluorescence assay relative to control; assay type: ADME, Microsome; details: time 15-45 min
[12] = biological target: CYP2D6 (Homo sapiens, UniProt P10635); assay: Inhibition of recombinant human CYP2D6 expressed in insect cell microsomes at 10 uM using fluorescence probe as substrate measured after 15 to 45 mins in presence of NADPH by fluorescence assay relative to control; assay type: ADME, Microsome; details: time 15-45 min
[13] = biological target: CYP3A4 (Homo sapiens, UniProt P08684); assay: Inhibition of recombinant human CYP3A4 expressed in insect cell microsomes at 10 uM using fluorescence probe as substrate measured after 15 to 45 mins in presence of NADPH by fluorescence assay relative to control; assay type: ADME, Microsome; details: time 15-45 min
[14] = Initial drug level in CD-1 mouse at 2 mg/kg, iv by LC-MS/MS analysis; assay type: ADME, organism-based; details: in vivo
Outline: (§3)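 Drug-naive adult male CD-1 mice, three per group, given a single IV 2 mg/kg dose in 3% dimethylacetamide/45% PEG300/12% ethanol/40% sterile water. Blood compound concentrations followed over time. C0 is the observed concentration at time zero, half-life is from the terminal elimination phase, and Vss is at steady state. Reported as mean (SD).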

[15] = Apparent terminal phase half life in CD-1 mouse at 2 mg/kg, iv by LC-MS/MS analysis; assay type: ADME, organism-based; details: in vivo; outline: as §3
[16] = Volume of distribution at steady state in CD-1 mouse at 2 mg/kg, iv by LC-MS/MS analysis; assay type: ADME, organism-based; details: in vivo; outline: as §3
[17] = Cmax in CD-1 mouse at 5 mg/kg, po administered via gavage by LC-MS/MS analysis; assay type: ADME, organism-based; parameters: route oral, dose 5 mg/kg; details: in vivo
Outline: (§4)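 Drug-naive adult male CD-1 mice, three per group, given a single oral 5 mg/kg dose in 2% Tween 80 in 0.9% saline. Compound levels measured in blood over time. Values are the mean (SD) of the PK parameters; %F is derived against the 2 mg/kg IV group.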

[18] = Tmax in CD-1 mouse at 5 mg/kg, po administered via gavage by LC-MS/MS analysis; assay type: ADME, organism-based; details: in vivo; outline: as §4
[19] = Apparent terminal phase half life in CD-1 mouse at 5 mg/kg, po administered via gavage by LC-MS/MS analysis; assay type: ADME, organism-based; details: in vivo; outline: as §4
[20] = AUC (infinity) in CD-1 mouse at 5 mg/kg, po administered via gavage by LC-MS/MS analysis; assay type: ADME, organism-based; parameters: route oral, time infinity, dose 5 mg/kg; details: in vivo; outline: as §4
[21] = Oral bioavailability in CD-1 mouse at 5 mg/kg administered via gavage by LC-MS/MS analysis; assay type: ADME, organism-based; details: in vivo; outline: as §4
[22] = In vivo antagonist activity at TTR-RBP4 complex in CD-1 mouse assessed as reduction in serum RBP4 level at 25 mg/kg, po administered via gavage measured after 6 hrs by ELISA relative to control; assay type: functional; parameters: scale not given: the % may be the effect or the level left
Outline: (§5)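 Male mice received a single oral dose of 25 mg/kg; serum RBP4 was followed over time, with the 6 h and 24 h points reported as % reduction. Three mice per group; values are mean ± SD.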

[23] = system: Mus musculus; assay: Effect on serum TTR level in CD-1 mouse at 25 mg/kg, po administered via gavage; assay type: functional, organism-based
[24] = In vivo antagonist activity at TTR-RBP4 complex in CD-1 mouse assessed as reduction in serum RBP4 level at 25 mg/kg, po administered via gavage measured after 24 hrs by ELISA relative to control; assay type: functional; parameters: scale not given: the % may be the effect or the level left; outline: as §5
[25] = biological target: T1, Retinol-binding protein 4; assay: Displacement of [3H]-all-trans-retinol from MBP-tagged RBP4 (unknown origin) expressed in Escherichia coli assessed as reduction in untagged Eu-labelled TTR-RBP4 interaction measured after overnight incubation by HTRF assay

Sequence of CYP2C9 (P11712 whole entry): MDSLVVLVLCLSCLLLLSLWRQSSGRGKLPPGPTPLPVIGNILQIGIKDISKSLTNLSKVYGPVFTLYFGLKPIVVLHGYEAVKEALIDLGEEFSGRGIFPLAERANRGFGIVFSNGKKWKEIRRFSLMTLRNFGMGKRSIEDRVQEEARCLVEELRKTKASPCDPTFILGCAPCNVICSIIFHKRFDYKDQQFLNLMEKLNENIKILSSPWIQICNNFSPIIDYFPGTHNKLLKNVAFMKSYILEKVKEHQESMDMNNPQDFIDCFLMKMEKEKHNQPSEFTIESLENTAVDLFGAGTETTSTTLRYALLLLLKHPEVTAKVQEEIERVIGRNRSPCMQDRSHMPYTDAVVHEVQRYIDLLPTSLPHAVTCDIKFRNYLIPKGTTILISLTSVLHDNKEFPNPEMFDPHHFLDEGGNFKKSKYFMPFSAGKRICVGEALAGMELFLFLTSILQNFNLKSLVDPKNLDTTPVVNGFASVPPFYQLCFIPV
Sequence of CYP2C19 (P33261 whole entry): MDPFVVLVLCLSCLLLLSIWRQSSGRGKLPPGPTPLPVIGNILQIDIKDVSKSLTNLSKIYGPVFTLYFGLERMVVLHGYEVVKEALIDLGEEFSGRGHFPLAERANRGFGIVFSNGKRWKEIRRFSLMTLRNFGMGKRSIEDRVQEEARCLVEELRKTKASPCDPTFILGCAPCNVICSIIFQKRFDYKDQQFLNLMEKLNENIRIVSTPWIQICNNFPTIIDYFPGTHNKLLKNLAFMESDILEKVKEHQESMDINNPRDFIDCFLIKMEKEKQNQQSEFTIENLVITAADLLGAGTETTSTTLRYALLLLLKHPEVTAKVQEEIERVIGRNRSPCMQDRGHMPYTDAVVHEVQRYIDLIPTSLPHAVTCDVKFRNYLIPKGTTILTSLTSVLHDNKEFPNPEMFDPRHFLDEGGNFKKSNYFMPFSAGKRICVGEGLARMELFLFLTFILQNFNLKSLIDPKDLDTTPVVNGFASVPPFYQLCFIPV
Sequence of CYP2D6 (P10635 whole entry): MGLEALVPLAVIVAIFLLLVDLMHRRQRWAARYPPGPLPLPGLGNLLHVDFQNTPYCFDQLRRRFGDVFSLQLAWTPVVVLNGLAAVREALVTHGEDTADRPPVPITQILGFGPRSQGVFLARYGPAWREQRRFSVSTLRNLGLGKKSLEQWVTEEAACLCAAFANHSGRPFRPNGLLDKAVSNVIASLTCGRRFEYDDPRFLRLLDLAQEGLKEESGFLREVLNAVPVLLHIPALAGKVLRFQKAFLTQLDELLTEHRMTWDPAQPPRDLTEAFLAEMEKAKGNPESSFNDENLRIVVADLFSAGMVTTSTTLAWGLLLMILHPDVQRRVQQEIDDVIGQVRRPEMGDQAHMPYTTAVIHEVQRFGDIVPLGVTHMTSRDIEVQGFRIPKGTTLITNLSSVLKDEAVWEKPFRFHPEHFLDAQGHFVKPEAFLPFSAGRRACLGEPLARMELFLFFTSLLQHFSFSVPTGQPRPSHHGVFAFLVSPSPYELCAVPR
Sequence of CYP3A4 (P08684 whole entry): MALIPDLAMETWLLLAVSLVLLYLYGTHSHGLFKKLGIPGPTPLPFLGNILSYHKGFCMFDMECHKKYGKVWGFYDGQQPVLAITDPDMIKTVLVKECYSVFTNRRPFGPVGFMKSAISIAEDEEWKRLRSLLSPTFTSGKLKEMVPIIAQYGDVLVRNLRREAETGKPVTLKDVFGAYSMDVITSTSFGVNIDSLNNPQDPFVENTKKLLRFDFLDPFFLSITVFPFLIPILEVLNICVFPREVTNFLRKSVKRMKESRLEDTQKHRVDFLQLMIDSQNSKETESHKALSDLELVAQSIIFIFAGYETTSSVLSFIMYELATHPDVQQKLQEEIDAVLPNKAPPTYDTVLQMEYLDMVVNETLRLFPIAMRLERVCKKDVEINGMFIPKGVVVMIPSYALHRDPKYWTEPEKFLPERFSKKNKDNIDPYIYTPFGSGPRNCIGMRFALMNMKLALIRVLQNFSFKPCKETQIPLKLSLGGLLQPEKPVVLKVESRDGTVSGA

SMILES: Cc1cc(C(=O)O)nc(N2CC(Oc3ccccc3C(F)(F)F)C2)n1
IC50 [1]: > 3000 nM

SMILES: CC1=C(/C=C/C(C)=C/C=C/C(C)=C/CO)C(C)(C)CCC1
Activity [2]: Active

SMILES: O=C(O)c1ccc2nc(-c3cc(Cl)cc(Cl)c3)oc2c1
fold change (FC) [3]: 3.6
Activity [2]: Active

SMILES: COc1ccc(C(F)(F)F)c(OCC2CCN(c3nc(C)cc(C(=O)O)n3)C2)c1 (racemic)
IC50 [1]: > 3000 nM
IC50 [4]: > 30000 nM

SMILES: Cc1cc(C(=O)O)nc(N2CCC(COc3ccccc3C(F)(F)F)C2)n1 (racemic)
solubility kinetic [5]: 187 µM (≈ 71.5 µg/mL)
Stabilty [6]: 93%
Stabilty [7]: 95%
Stabilty [8]: 103%
Stabilty [9]: 105%
inhibition at 10 µM [10]: 0%
inhibition at 10 µM [11]: 8%
inhibition at 10 µM [12]: 18.1%
inhibition at 10 µM [13]: 2.2%
C0 [14]: 9129 ng/mL
beta t1/2 [15]: 8.6 h
Vdss [16]: 0.518 L/kg
Cmax [17]: 3030 ng/mL
Tmax [18]: 0.83 h
t1/2 [19]: 9.9 h
AUC [20]: 52439 ng·h/mL
F [21]: 52%
Activity [22]: 81%
Activity [23]: inactive
Activity [24]: 64%
fold change (FC) [3]: 4.7
Activity [2]: Active

Results, then the compound that gave them:

IC50 [1]: 180 nM
IC50 [4]: 3900 nM
SMILES: Cc1cc(C(=O)O)nc(N2CCC(COc3cccc(Cl)c3C(F)(F)F)C2)n1 (racemic)

IC50 [1]: 240 nM
IC50 [25]: 870 nM
IC50 [4]: 3900 nM
SMILES: Cc1cc(C(=O)O)nc(N2CCC(COc3ccc(F)cc3C(F)(F)F)C2)n1 (racemic)

IC50 [1]: 1600 nM
IC50 [4]: > 30000 nM
SMILES: Cc1cc(C(=O)O)nc(N2CCC(COc3cc(C(F)(F)F)cc(C(F)(F)F)c3)C2)n1 (racemic)
